Measured values from different studies.
Compare with care: the assays were run in different laboratories.
MAPK14 T106M: Mitogen-activated protein kinase 14 (MAPK14, Homo sapiens, UniProt Q16539, T106M)
MAPK14: Mitogen-activated protein kinase 14 (MAPK14, Homo sapiens, UniProt Q16539)

Cc1cnc(NC2CCOCC2)nc1-n1cnc(C(=O)NC(CN)c2cc(F)cc(Cl)c2)c1 (centres unmarked)  remaining activity (MAPK14 T106M; enzyme activity, inhibitor, radiometric; 1 µM): 55%
Cc1c(C(=O)O)cc(-c2ccc(C3CCNCC3)cc2)c2ccc(-c3ccc(C(F)(F)F)cc3)cc12  remaining binding (MAPK14; binding, competition with immobilised ligand; 1 µM): 100%
CC(C)(C)C(=O)c1sc(NC2CCCCC2)nc1N  remaining activity (MAPK14; enzyme activity, inhibitor; 10 µM): 102%
O=C(NCCCC1CCCCC1)c1ccc(CNC(=O)c2cnn(-c3ccccc3)c2C(F)(F)F)cc1  remaining binding (MAPK14; cell-free assay, competition with immobilised ligand; 0.1 µM): 100%
O=C(Nc1cnn(-c2csc(C(=O)NC3COC3)c2)c1)Nc1ccccc1Cl  remaining activity (MAPK14; enzyme activity, inhibitor; 5 µM): 142%
O=C1NC(c2ccccn2)Sc2ccccc21 (centres unmarked)  remaining binding (MAPK14; cell-free assay, competition with immobilised ligand; 1 µM): 81%
CCN(CC)CCNC(=O)c1c(C)[nH]c(/C=C2\C(=O)Nc3ccc(F)cc32)c1C  inhibition (MAPK14 T106M; enzyme activity, inhibitor; 10 µM): 9%
O=C1Nc2ccc(Cl)cc2C1=Cc1cc(Cl)c(O)c(Cl)c1  remaining signal (MAPK14; cell-free assay; 0.5 µM): 74.6%
CC(C)(C)c1nc(-c2cccc(NS(=O)(=O)c3c(F)cccc3F)c2F)c(-c2ccnc(N)n2)s1  remaining activity (MAPK14; enzyme activity, inhibitor, radiometric; 1 µM): 111%
C#Cc1cccc(Nc2ncnc3cc(OCCOC)c(OCCOC)cc23)c1  remaining signal (MAPK14; cell-free assay; 0.5 µM): 95.3%
CNC(=O)c1cc(Oc2ccc(NC(=O)Nc3ccc(Cl)c(C(F)(F)F)c3)cc2)ccn1  inhibition (MAPK14; enzyme activity, inhibitor; 10 µM): 84%
COc1ccc2c(c1)O[C@@H](c1ccc(OC)c(OC)c1)C[C@H]2NC(=O)C1(c2ccc3c(c2)OC(F)(F)O3)CC1  remaining binding (MAPK14; cell-free assay, competition with immobilised ligand; 1 µM): 99%
Cc1ccc(C(=O)Nc2ccc(CN3CCN(C)CC3)c(C(F)(F)F)c2)cc1C#Cc1cnc2cccnn12  remaining activity (MAPK14; enzyme activity, inhibitor; 23.5 nM): 29%
c1ccc(CNc2nc(N3CCOc4ccccc43)nc3c2CCCC3)cc1  inhibition (MAPK14; target engagement in cells, inhibitor, chemoproteomics; 20 mM): 6.3%
O=C(N[C@H]1CCCCC/C=C\C2C[C@@]2(C(=O)O)NC(=O)[C@@H]2C[C@@H](Oc3ccncc3)CN2C1=O)OC1CCCC1 (some centres unmarked)  remaining binding (MAPK14; binding, competition with immobilised ligand; 1 µM): 94%
CSc1nc(-c2ccnc(N[C@@H](C)c3ccccc3)c2)c(-c2ccc(F)cc2)[nH]1 (racemic)  remaining signal (MAPK14; cell-free assay; 0.5 µM): 7.64%
Cc1cc(NC(=O)c2cccc3cc(-c4cccc5[nH]nc(N)c45)ccc23)ccc1F  activity vs control (MAPK14; enzyme activity, inhibitor; 0.1 µM): 85%
Cc1ccc(Nc2nccc(N(C)c3ccc4c(C)n(C)nc4c3)n2)cc1S(N)(=O)=O  inhibition (MAPK14 T106M; enzyme activity, inhibitor; 0.3 µM): 4%
O=C(NS(=O)(=O)c1ccc(NCC2CCOCC2)c([N+](=O)[O-])c1)c1ccc(N2CCN(Cc3ccc(C(F)(F)F)cc3-c3ccc(Cl)cc3)CC2)cc1Oc1cnc2[nH]ccc2c1  remaining binding (MAPK14; cell-free assay, competition with immobilised ligand; 1 µM): 97%
Cn1c(=O)n(-c2ccc(C(C)(C)C#N)cc2)c2c3cc(-c4cnc5ccccc5c4)ccc3ncc21  remaining activity (MAPK14; enzyme activity, inhibitor; 10 µM): 111%
